# The entries come from a sample that favours hits as a whole.
# T cruzi growth-1: T. cruzi intracellular proliferation inhibitors, primary screen, cell-based, beta-gal Tulahuen parasites, NIH3T3 host, luminescence | 77,000 tested, 5.9% active | inhibition, % at 8.34 µM | T. cruzi beta-gal in NIH3T3, GalScreen luminescence, 90 h;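 active means mean inhibition above about 93%, with at least 55% of replicates each passing it, limit read from the data, passing the limit was not always enough; inconclusive means only one of those two conditions holds; inactive means neither condition holds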
# IDH1 R132H inh: inhibitors of IDH1 R132H reductase, primary screen, biochemical, plate reader, single point; Isocitrate dehydrogenase [NADP] cytoplasmic (Homo sapiens), O75874; diaphorase/resazurin fluorescence, 60 min; inhibition, % at 10 µM; 70,000 tested, 0.18% active; AID 624101, 2012; in the data active means inhibition above about 34%; inconclusive means no clear call, values can overlap the other calls; inactive means below about 11%;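 further: 0% = DMSO and 100% = no enzyme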
# Target sequence (O75874 whole entry R132H): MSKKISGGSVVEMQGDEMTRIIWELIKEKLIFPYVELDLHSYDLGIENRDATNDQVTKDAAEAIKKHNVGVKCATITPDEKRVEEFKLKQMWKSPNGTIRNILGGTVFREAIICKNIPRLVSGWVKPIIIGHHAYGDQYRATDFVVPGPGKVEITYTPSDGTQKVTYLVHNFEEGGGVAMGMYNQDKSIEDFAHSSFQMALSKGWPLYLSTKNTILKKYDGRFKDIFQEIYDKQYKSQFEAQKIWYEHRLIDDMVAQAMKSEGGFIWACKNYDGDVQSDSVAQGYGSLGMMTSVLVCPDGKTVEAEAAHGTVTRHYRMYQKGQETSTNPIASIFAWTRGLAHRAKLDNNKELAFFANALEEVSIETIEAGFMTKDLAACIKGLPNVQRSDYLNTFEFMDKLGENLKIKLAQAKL
# GASC1 inh: inhibitors of GASC-1 (KDM4C) histone demethylase, primary screen, biochemical, single concentration HTS | 96,000 tested, 0.15% active | Lysine-specific demethylase 4C (Homo sapiens), Q9H3R0 | inhibition, % at 12.5 µM | GST-KDM4C 2-372, H3K9me3 peptide, LANCE TR-FRET;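 active means mean replicate inhibition above about 25%, with at least 55% of replicates also reaching it, limit read from the data, passing the limit was not always enough; inconclusive means only one of those two conditions met; inactive means neither condition met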
#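 material = GST-tagged GASC-1 (JMJD2C) catalytic fragment, aa 2-372 | amount = enzyme final amount 10 nM | medium = HEPES buffer, pH 7.5, plus ascorbate | also added = H3K9me3 peptide substrate, Fe(II), 2-oxoglutarate | dosing = single dose | times = 30 min demethylation and 1 h detection at room temperature | detection = LANCE TR-FRET | read-out basis = Fall in 671/618 emission ratio as inhibition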
# T cruzi growth-2: T. cruzi intracellular proliferation inhibitors, confirmation, cell-based, NIH3T3 host, beta-gal parasite, luminescence, cherry-pick. inhibition, % at 8.35 µM. shares compounds with T cruzi growth-1. 5,600 tested, 72% active. T. cruzi beta-gal in NIH3T3, GalScreen luminescence, 90 h. AID 651739, 2012;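 active means mean replicate inhibition above about 95% and at least 55% of replicates individually reaching it, limit read from the data; inconclusive means only one of the two criteria is met; inactive means neither criterion is met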
# T cruzi growth-3: inhibitors of intracellular T. cruzi replication, confirmation, NIH3T3 host cells, beta-gal parasites, cherry-pick, set 2. shares compounds with T cruzi growth-1. T. cruzi beta-gal in NIH3T3, GalScreen luminescence, 90 h. inhibition, % at 2.09 µM. 5,600 tested, 21% active;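 active means mean inhibition above about 95%, with at least 55% of replicates also reaching it, limit read from the data; inconclusive means meets just one of the two conditions; inactive means meets neither condition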;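 further: plate controls were neutral control median for no effect and positive control median for full effect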
# 3T3 cytotox: cytotoxicity in mouse NIH/3T3 fibroblasts, confirmation, cytotoxicity control for T. cruzi proliferation inhibitor project, cell-based, cherry-pick, single point | AID 651742, 2012 | NIH/3T3 viability, CellTiter-Glo ATP luminescence, 90 h | cytotoxicity (signal decrease), % at 8.35 µM | 5,600 tested, 14% active | shares compounds with T cruzi growth-1;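 active means mean signal decrease across replicates above about 35% based on untreated-well scatter, with enough replicates individually passing, limit read from the data; inconclusive means no rule stated though some were filed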;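 further: 0% = median of neutral control wells and 100% = median of positive control wells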
# NIH3T3 tox 2: NIH/3T3 fibroblast cytotoxicity, confirmation, cytotoxicity control, cell-based, cherry-pick, single point, set 2. AID 651744, 2012. 5,600 tested, 56% active. NIH/3T3 viability, CellTiter-Glo ATP luminescence, 90 h. shares compounds with T cruzi growth-1. inhibition, % at 24.9 µM;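 active means mean loss of cell viability signal at or above a set limit, and enough replicates individually reaching it; inconclusive means meets only the mean limit or only the replicate share; inactive means meets neither condition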;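 further: 0% = median of neutral control wells and 100% = median of positive control wells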
# * marks the source's active call; other numbers are inactive results; ? = inconclusive; nt = no result shown.
SMILES,T cruzi growth-1,IDH1 R132H inh,GASC1 inh,T cruzi growth-2,T cruzi growth-3,3T3 cytotox,NIH3T3 tox 2
CCCNC(=O)N(C)C[C@H]1Oc2ncc(C#Cc3ccccc3F)cc2C(=O)N([C@@H](C)CO)C[C@@H]1C,39.9,nt,-0.2,nt,nt,nt,nt
Cc1ccc(-c2ccc3c(c2)O[C@@H](CN(C)Cc2ccccn2)[C@H](C)CN([C@@H](C)CO)S3(=O)=O)cc1,119.0*,-2.9,-1.1,98.2*,82.0,64.1*,103.3*
C[C@H]1CN([C@@H](C)CO)S(=O)(=O)c2ccc(C#CC3CCCCC3)cc2O[C@@H]1CN(C)Cc1cccnc1,80.8,-9.9,nt,nt,nt,nt,nt
CN1C(=O)c2cc(NC(=O)C3CCCC3)ccc2OC[C@H]2O[C@@H](CC(=O)O)CC[C@@H]21,-0.6,nt,0.3,nt,nt,nt,nt
CC(C)C#Cc1ccc2c(c1)O[C@@H](CN(C)C(=O)Nc1ccccc1)[C@@H](C)CN([C@@H](C)CO)S2(=O)=O,nt,nt,-1.4,nt,nt,nt,nt
CC(C)CC#Cc1ccc2c(c1)O[C@@H](CN(C)Cc1ccccc1F)[C@H](C)CN([C@H](C)CO)S2(=O)=O,?,0.0,0.5,91.6,104.9*,100.9*,104.5*
N#Cc1cccc(-c2ccc3c(c2)[C@@H]2[C@@H](CCN2C(=O)c2ccc4c(c2)OCO4)[C@@H](CO)N3)c1,88.0,nt,-2.0,nt,nt,nt,nt
C[C@@H]1CN([C@H](C)CO)C(=O)c2cc(NS(=O)(=O)c3cccs3)ccc2O[C@@H](C)CCCCO[C@H]1CN(C)Cc1ccc(Cl)c(Cl)c1,124.9*,nt,0.6,82.6,114.9*,61.1*,106.1*
CCCNC(=O)Nc1ccc2c(c1)OC[C@@H](C)N(C(=O)C1CCOCC1)C[C@H](C)[C@@H](OC)CN(C)C2=O,-3.7,-0.1,2.7,nt,nt,nt,nt
C[C@@H]1CCCCO[C@H](CN(C)C(=O)NC2CCCCC2)[C@H](C)CN([C@@H](C)CO)C(=O)c2cc(NS(=O)(=O)c3ccccc3)ccc2O1,102.1*,0.9,-1.4,104.2*,42.6,-2.9,-5.8
C[C@@H]1CCCCO[C@@H](CN(C)S(=O)(=O)c2ccccc2)[C@@H](C)CN([C@H](C)CO)C(=O)c2cc(NC(=O)Nc3cccc4ccccc34)ccc2O1,26.4,nt,-0.9,nt,nt,nt,nt
C[C@H]1CN([C@@H](C)CO)C(=O)Cc2cc(NC(=O)Cn3cnnn3)ccc2O[C@H]1CN(C)C(=O)Nc1ccc2c(c1)OCO2,-5.2,-22.4,0.1,nt,nt,nt,nt
C[C@@H]1CN([C@@H](C)CO)S(=O)(=O)c2ccc(C3=CCCC3)cc2O[C@H]1CN(C)CC1CC1,92.9,0.1,-1.5,nt,nt,nt,nt
CC(C)CC#Cc1ccc2c(c1)O[C@@H](CN(C)C(=O)CC1CC1)[C@H](C)CN([C@@H](C)CO)S2(=O)=O,nt,-0.2,-2.0,nt,nt,nt,nt
CC(=O)N1[C@@H](CO)[C@@H]2c3ccccc3N(C(=O)c3ccc(F)cc3)C[C@@H]21,41.0,nt,-1.3,nt,nt,nt,nt
O=C(C[C@H]1C=C[C@H](NC(=O)c2ccncc2)[C@@H](CO)O1)Nc1ccc(-c2ccccc2)cc1,7.0,0.0,0.6,nt,nt,nt,nt
CC(=O)NC1=NN(C(C)=O)C(/C=C/c2ccccc2)S1 (configuration not stated),nt,-0.8,nt,nt,nt,nt,nt
COc1ccc(-c2ccc([C@H]3[C@H](C#N)N(C(=O)c4cccc(F)c4)[C@H]3CO)cc2)cc1,105.7*,nt,-2.5,100.9*,111.4*,5.5,22.3
C/C=C/c1cnc2c(c1)C(=O)N([C@H](C)CO)C[C@@H](C)[C@@H](CN(C)Cc1ccc(F)cc1)O2,118.6*,-0.1,-2.3,?,-20.9,-4.5,?
O=C(Nc1ccc(F)cc1)Nc1ccc2c(c1)[C@H]1C[C@@H](CC(=O)N3CCCCC3)O[C@@H](CO)[C@H]1O2,110.9*,-0.4,-1.7,17.8,-5.2,-7.3,-1.4
Cc1cccc(S(=O)(=O)N2C[C@@H]3[C@H](c4ccccc42)[C@H](CO)N3Cc2ccccn2)c1,31.9,nt,4.0,nt,nt,nt,nt
O=C(C[C@H]1CC[C@@H]2[C@H](COC[C@H](O)CN2C(=O)c2ccncc2)O1)NC1CCC1,92.7,nt,1.2,nt,nt,nt,nt
N#Cc1cccc(-c2ccc([C@@H]3[C@@H](CO)N4CCCCN(C(=O)Nc5ccccc5)C[C@@H]34)cc2)c1,108.3*,nt,0.1,106.8*,70.0,41.8*,92.6*
CC(C)NC(=O)N(C)C[C@@H]1Oc2cc(-c3ccncc3)ccc2S(=O)(=O)N([C@H](C)CO)C[C@H]1C,118.9*,2.3,14.7,?,74.0,10.5,11.8
Cc1ccc(-c2ccc3c(c2)O[C@H](CN(C)Cc2cccnc2)[C@@H](C)CN([C@@H](C)CO)S3(=O)=O)cc1,118.8*,nt,-0.1,106.4*,97.5*,49.8*,104.9*
SMILES,T cruzi growth-1,IDH1 R132H inh,GASC1 inh,T cruzi growth-2,T cruzi growth-3,3T3 cytotox,NIH3T3 tox 2
C[C@H](CO)N1C[C@H](C)[C@H](CN(C)Cc2ccc(-c3ccccc3)cc2)Oc2ccc(NC(=O)C3CCCCC3)cc2CC1=O,58.7,nt,0.0,nt,nt,nt,nt
COc1ccc(S(=O)(=O)N(C)C[C@H]2OCCCC[C@@H](C)Oc3ccc(NC(=O)Nc4ccc5c(c4)OCO5)cc3C(=O)N([C@H](C)CO)C[C@@H]2C)cc1,49.9,-0.1,3.3,nt,nt,nt,nt
C[C@@H]1CCCCO[C@H](CN(C)C(=O)NC2CCCCC2)[C@@H](C)CN([C@@H](C)CO)C(=O)c2cc(NS(=O)(=O)c3ccccc3)ccc2O1,94.0,-1.5,-0.4,nt,nt,nt,nt
O=C1NC2CCc3nc4ccccc4c(=O)n3C2=Nc2ccccc21 (configuration not stated),nt,0.6,nt,nt,nt,nt,nt
C[C@@H]1CCCCO[C@H](CN(C)C(=O)Cc2ccccc2)[C@@H](C)CN([C@H](C)CO)C(=O)c2cc(NC(=O)C3CCCCC3)ccc2O1,34.2,0.6,-0.5,nt,nt,nt,nt
COc1cccc(NC(=O)N(C)C[C@H]2Oc3ncc(/C=C/c4ccccc4)cc3C(=O)N([C@@H](C)CO)C[C@@H]2C)c1,nt,nt,-0.9,nt,nt,nt,nt
